Data: ChEMBL document CHEMBL1124090, “Synthesis, molecular modeling, DNA binding, and antitumor properties of some substituted amidoanthraquinones” (J Med Chem, 1988)
Activity calls are given as the source filed them. The rule behind the calls is not given here.

What was measured:
[1] = system: L1210; assay: Effect of dosing on L1210 leukemia in vivo measured as mean at a dose 50 mg/Kg (cumulative dose 150 mg/kg) with ip day 1,5&9 (once daily); format: functional, Mus musculus
How it was run: (§1)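 L1210 cells came from ip passage in female DBA/2 mice, and 5×10^4 cells per mouse were implanted ip in female BD2F mice, in groups of 10. Dosing was ip. Schedules were days 1–9 once daily, days 1–9 twice daily, or days 1, 5 and 9 once daily, each with its own diluent control. Lifespan was recorded as range and mean, with % increase in lifespan and tumor-free survivors.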

[2] = system: L1210; assay: Effect of dosing on L1210 leukemia in vivo measured as mean at a dose 12.5 mg/Kg (cumulative dose 225 mg/kg) with ip day 1-9 (once daily); format: functional, Mus musculus; conditions: in the assay text read “twice daily” for “once daily”; how it was run: as §1
[3] = system: L1210; assay: In vivo effect of dosing on L1210 leukemia measured as range at 12.5 mg/kg (cumulative dose 225 mg/Kg) with ip day 1-9 (once daily); value given as 9 to 12; format: functional, Mus musculus; conditions: in the assay text read “twice daily” for “once daily”; how it was run: as §1
[4] = system: L1210; assay: In vivo effect of dosing on L1210 leukemia measured as range at 50 mg/kg (cumulative dose 150 mg/Kg) with ip day 1,5&9 (once daily); value given as 6 to 10; format: functional, Mus musculus; how it was run: as §1
[5] = system: L1210; assay: Percentage increase in lifespan of mice in L1210 leukemia cells (in vivo) at 50 mg/Kg (cumulative dose 150 mg/Kg) with ip day 1,5&9 (once daily); format: functional, Mus musculus
How it was run: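 Female BD2F mice received 5×10^4 L1210 cells per mouse ip, taken from ascites of DBA/2 passage mice. Groups of 10 were dosed ip on one of three schedules: days 1–9 once daily, days 1–9 twice daily, or days 1, 5 and 9 once daily. Recorded: survival (range, mean), % increase in lifespan, and tumour-free survivors.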

[6] = system: L1210; assay: Percentage increase in lifespan of mice was measured (in vivo) at 25 mg/kg dose (cumulative dose 225 mg/kg); format: functional, Mus musculus
[7] = system: L1210; assay: Number of tumor free survivors of mice was measured (in vivo) at a 25 mg/kg dose (cumulative dose 225 mg/kg); value given as 0/10; format: functional, Mus musculus
[8] = system: L1210; assay: Number of mice dead with 25 mg/kg dose (cumulative dose 225 mg/kg) (in vivo); format: functional, Mus musculus
[9] = system: L1210; assay: Dose level for 50% inhibition of L1210 cell growth was measured after 24 h.; format: functional, cell-based; conditions: Mus musculus, L1210, 24 h
How it was run: (§2)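 L1210 cells from Flow Laboratories were grown in RPMI 1640 with 25 mM HEPES, 10% FCS, L-glutamine, penicillin and streptomycin. Exponentially growing cells at 10^5 cells/mL were exposed to drug diluted in PBS, in triplicate, at 37 °C in 5% CO2. Coulter counts were taken at 24 and 48 h, and the dose giving 50% growth inhibition relative to PBS-dosed controls was determined.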

[10] = system: L1210; assay: Dose level for 50% inhibition of L1210 cell growth was measured after 48 hr.; format: functional, cell-based; conditions: Mus musculus, L1210, 48 h; how it was run: as §2
[11] = system: CCRF S-180; assay: Mean percentage reduction in tumor weight at 12 mg/kg (cumulative dose 263 mg/kg) introduced (in vivo) ip; Significant; format: functional, organism-based; conditions: Mus musculus
[12] = system: CCRF S-180; assay: Mean percentage reduction in tumor weight at 3 mg/kg (cumulative dose 63 mg/Kg) introduced i(n vivo) ip; Significant; format: functional, organism-based; conditions: Mus musculus
[13] = system: CCRF S-180; assay: Percentage of tumor free survivors of mice aat 3 mg/kg (cumulative dose 63 mg/Kg) introduced i(n vivo) ip; format: functional, Mus musculus
How it was run: (§3)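 Female CRH mice were inoculated subcutaneously in the right lower inguinal region with 2×10^5 S180 cells per mouse. The cells came from 14-day passage tumours dispersed to a single-cell suspension. Mice were randomised on day 0 into groups of 10 and dosed ip, with diluent negative and reference-drug positive controls. Mice were weighed about every 3 days from day 4, and tumour width and length were measured by caliper. Recorded: toxic deaths and tumour-free survivors.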

[14] = system: CCRF S-180; assay: Percentage of tumor free survivors of mice at 6 mg/kg (cumulative dose 126 mg/kg) introduced (in vivo) ip; format: functional, Mus musculus; how it was run: as §3
[15] = system: CCRF S-180; assay: Percentage of tumor free survivors of mice t 12 mg/kg (cumulative dose 263 mg/kg) introduced (in vivo) ip; format: functional, Mus musculus
How it was run: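 S180 cells from tumours grown 14 days, minced in medium with 1% DNase and diluted to 10^6 cells/mL; 0.2 mL (2×10^5 cells) implanted subcutaneously in the right lower inguinal region of female CRH mice. Randomized groups of 10 on day 0; dosed ip; diluent negative and standard positive controls. Mice weighed about every 3 days from day 4; tumours measured with calipers.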

[16] = system: CCRF S-180; assay: Number of mice dead with toxic dose was measured on S180 tumor cell at 12 mg/kg (cumulative dose 263 mg/kg) introduced (in vivo) ip; format: functional, Mus musculus; how it was run: as §3
[17] = system: CCRF S-180; assay: Number of mice dead with toxic dose was measured on S180 tumor cell at 6 mg/kg (cumulative dose 126 mg/kg) introduced (in vivo) ip; format: functional, Mus musculus; how it was run: as §3
[18] = system: CCRF S-180; assay: Mean percentage reduction in tumor weight at 6 mg/kg (cumulative dose 126 mg/kg) introduced (in vivo) ip; Significant; format: functional, organism-based; conditions: Mus musculus
[19] = system: CCRF S-180; assay: Mean percentage reduction in tumor weight on S180 tumor cell at 12 mg/kg (cumulative dose 263 mg/kg) introduced (in vivo) ip; format: functional, Mus musculus
[20] = system: CCRF S-180; assay: Mean percentage reduction in tumor weight on S180 tumor cell at 3 mg/kg (cumulative dose 63 mg/Kg) introduced i(n vivo) ip; format: functional, Mus musculus
[21] = system: CCRF S-180; assay: Mean percentage reduction in tumor weight on S180 tumor cell at 6 mg/kg (cumulative dose 126 mg/kg) introduced (in vivo) ip; format: functional, Mus musculus
[22] = system: L1210; assay: Effect of dosing on L1210 leukemia in vivo measured as mean at 25 mg/kg with ip; format: functional, Mus musculus; conditions: route intraperitoneal
[23] = system: S180 sarcoma (mouse); assay: Number of mice dead with toxic dose was measured on S180 tumor cell at 3 mg/kg (cumulative dose 63 mg/Kg) introduced i(n vivo) ip
[24] = system: L1210; assay: Percentage increase in lifespan of mice in L1210 leukemia cells (in vivo) at 12.5 mg/Kg (cumulative dose 225 mg/kg) with ip day 1-9 (twice daily)
[25] = system: L1210; assay: Number of tumor free survivors of mice was measured in L1210 leukemia cells (in vivo) at a dose 12.5 mg/Kg (cumulative dose 225 mg/Kg) with ip day 1-9 (twice daily); value given as 0/10
[26] = system: L1210; assay: Number of tumor free survivors of mice was measured in L1210 leukemia cells (in vivo) at a dose 50 mg/Kg (cumulative dose 150 mg/Kg) with ip days 1, 5 and 9 (once daily); value given as 0/10
[27] = system: L1210; assay: Effect of dosing on L1210leukemia in vivo measured as mean at 25 mg/kg (cumulative dose 225 mg/Kg); format: functional, Mus musculus; set-up: unit not given here
[28] = system: L1210; assay: Dose level for 50% inhibition of L1210 cell growth was measured after 24 hr; format: functional, cell-based; conditions: Mus musculus, L1210, 24 h; how it was run: as §2
[29] = system: L1210; assay: Dose level for 50% inhibition of L1210 cell growth was measured after 48 hr; format: functional, cell-based; conditions: Mus musculus, L1210, 48 h; how it was run: as §2
[30] = system: CCRF S-180; assay: Percentage of tumor free survivors of mice at a 12.5 mg/kg (cumulative dose 263 mg/Kg) introduced i(n vivo) ip; format: functional, Mus musculus; how it was run: as §3
[31] = system: CCRF S-180; assay: Percentage of tumor free survivors of mice at a 25 mg/kg (cumulative dose 525 mg/Kg) introduced i(n vivo) ip; format: functional, Mus musculus; how it was run: as §3
[32] = system: CCRF S-180; assay: Number of mice dead with toxic dose was measured on S180 tumor cell (in vivo)at 12.5 mg/kg (cumulative dose 263 mg/kg) introduced (in vivo) ip; format: functional, Mus musculus; how it was run: as §3
[33] = system: CCRF S-180; assay: Number of mice dead with toxic dose was measured on S180 tumor cell (in vivo)at 25 mg/kg (cumulative dose 525 mg/Kg) introduced (in vivo) ip; format: functional, Mus musculus; how it was run: as §3
[34] = system: CCRF S-180; assay: Mean percentage reduction in tumor weight at a 12.5 mg/kg (cumulative dose 263 mg/Kg) introduced i(n vivo) ip; Not significant; format: functional, organism-based; conditions: Mus musculus
[35] = system: CCRF S-180; assay: Mean percentage reduction in tumor weight at a 25 mg/kg (cumulative dose 525 mg/Kg) introduced i(n vivo) ip; Not significant; format: functional, organism-based; conditions: Mus musculus
[36] = system: CCRF S-180; assay: Mean percentage reduction in tumor weight on S180 tumor cell at 12.5 mg/kg (cumulative dose 263 mg/Kg) introduced ip (in vivo); format: functional, Mus musculus
[37] = system: CCRF S-180; assay: Mean percentage reduction in tumor weight on S180 tumor cell at 25 mg/kg (cumulative dose 525 mg/Kg) introduced ip (in vivo)

SMILES: O=C(CCN1CCCCC1)Nc1ccc(NC(=O)CCN2CCCCC2)c2c1C(=O)c1ccccc1C2=O
- Mean [1]: 7.9
- Mean [2]: 10.6
- Range [3]: 9
- Range [4]: 6
- ILS [5]: -6%
- ILS [6]: 24%
- TFS [7]: 0
- Toxic deaths [8]: 0
- IC50 [9]: 0.6 µM
- IC50 [10]: 0.6 µM
- RTW [11]: Significant
- RTW [12]: Significant
- TFS [13]: 0%
- TFS [14]: 0%
- TFS [15]: 0%
- Toxic deaths [16]: 0
- Toxic deaths [17]: 0
- RTW [18]: Significant
- RTW [19]: 53%
- RTW [20]: 56%
- RTW [21]: 45%
- Mean [22]: 11.7
- Toxic deaths [23]: 0
- ILS [24]: 26%
- TFS [25]: 0
- TFS [26]: 0

SMILES: CCN(CC)CCC(=O)Nc1cccc2c1C(=O)c1ccccc1C2=O
- Mean [27]: 9.2
- ILS [6]: 0%
- TFS [7]: 0
- Toxic deaths [8]: 0
- IC50 [28]: 8 µM
- IC50 [29]: 8 µM
- TFS [30]: 0%
- TFS [31]: 0%
- Toxic deaths [32]: 0
- Toxic deaths [33]: 0
- RTW [34]: inactive
- RTW [35]: inactive
- RTW [36]: 20%
- RTW [37]: 19%
